Results as given in ChEMBL document CHEMBL5500387, “Design, synthesis of combretastatin A-4 piperazine derivatives as potential antitumor agents by inhibiting tubulin polymerization and inducing autophagy in HCT116 cells” (Eur J Med Chem, 2024).

Legend:
HCT-116 = assay: Cytotoxicity against human HCT-116 cells assessed as inhibition of cell proliferation measured after 72 hrs by CCK-8 assay; assay type: functional, cell-based; details: HCT-116, 72 h
In short: (§1)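 Cells seeded at 2×10^3 per well and grown overnight in 10% FBS medium: HCT116 in McCoy's 5A, A549 and AGS in F-12K, SK-MES-1 in DMEM. Compounds added at varied concentrations with 0.1% DMSO control, 72 h at 37 °C. 10% CCK-8 for 2 h, then A450 read. Survival = (As−Ab)/(Ac−Ab)×100%. IC50 from curve fitting.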

AGS = assay: Cytotoxicity against human AGS cells assessed as inhibition of cell proliferation measured after 72 hrs by CCK-8 assay; assay type: functional, cell-based; in short: as §1
A549 = assay: Cytotoxicity against human A549 cells assessed as inhibition of cell proliferation measured after 72 hrs by CCK-8 assay; assay type: functional, cell-based; details: A549, 72 h; in short: as §1
SK-MES-1 = assay: Cytotoxicity against human SK-MES-1 cells assessed as inhibition of cell proliferation measured after 72 hrs by CCK-8 assay; assay type: functional, cell-based; details: SK-MES-1, 72 h; in short: as §1
[1] = Octanol-water partition coefficient, log P of the compound at pH 7.4 at 4 mg measured after 24 hrs by liquid chromatography; assay type: physicochemical
In short: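 4 mg of compound was dissolved in 1 mL water-saturated n-octanol and held 24 h at room temperature, then centrifuged. The supernatant was mixed with an equal volume of octanol-saturated water, stood 24 h, centrifuged and the phases separated. Phase concentrations were measured by LC standard curves. log P = log(C_octanol/C_water). At least three independent runs.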

[2] = Cytotoxicity against human NCM460 cells assessed as inhibition of cell proliferation measured after 72 hrs by CCK-8 assay; assay type: toxicity, cell-based
In short: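 NCM460 normal colonic epithelial cells seeded at 2×10^3 cells/well and grown overnight in RPMI-1640 with 10% FBS. Compounds added at a range of concentrations, 0.1% DMSO as negative control, 72 h at 37 °C. Read-out by CCK-8 (10%, 2 h) at 450 nm. Survival = (As−Ab)/(Ac−Ab)×100%; IC50 taken as concentration giving 50% inhibition of proliferation.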

Row | SMILES | IC50 (HCT-116) [nM] | also measured
1 | COc1ccc(/C=C(/C(=O)N2CCN(c3ccc(Cl)cc3)CC2)c2cc(OC)c(OC)c(OC)c2)cc1O | 593 | IC50 (AGS): 1110 nM; IC50 (A549): 366 nM; IC50 (SK-MES-1): 753 nM
2 | COc1ccc(/C=C(/C(=O)N2CCN(c3ccc(C#N)cc3)CC2)c2cc(OC)c(OC)c(OC)c2)cc1O | 3350 | 
3 | COc1ccc(/C=C(/C(=O)N2CCN(c3ccc(C)cc3)CC2)c2cc(OC)c(OC)c(OC)c2)cc1O[C@H]1O[C@H](CO)[C@@H](O)[C@H](O)[C@@H]1O |  | logD at 24 h [1]: -0.638
4 | COc1ccc(/C=C(/C(=O)N2CCSCC2)c2cc(OC)c(OC)c(OC)c2)cc1O | 1150 | 
5 | COc1ccc(/C=C(/C(=O)N2CCN(Cc3ccc(C)cc3)CC2)c2cc(OC)c(OC)c(OC)c2)cc1O | 1980 | 
6 | COc1ccc(/C=C\c2cc(OC)c(OC)c(OC)c2)cc1O [COMBRETASTATIN A4] |  | IC50 at 72 h [2]: 11 nM; logD at 24 h [1]: 2.14; IC50 (AGS): 74 nM; IC50 (SK-MES-1): 7 nM
7 | COc1ccc(/C=C(/C(=O)N2CCOCC2)c2cc(OC)c(OC)c(OC)c2)cc1O | 926 | 
8 | COc1ccc(/C=C(/C(=O)N2CCN(Cc3ccc(Cl)cc3)CC2)c2cc(OC)c(OC)c(OC)c2)cc1O | 2690 | 
9 | COc1ccc(/C=C(/C(=O)N2CCN(c3ccc(C)cc3)CC2)c2cc(OC)c(OC)c(OC)c2)cc1O[C@H]1O[C@@H](CO)[C@H](O[C@@H]2O[C@H](CO)[C@H](O)[C@H](O)[C@H]2O)[C@@H](O)[C@@H]1O |  | logD at 24 h [1]: -0.824
10 | COc1ccc(/C=C(/C(=O)N2CCN(c3ccccc3Cl)CC2)c2cc(OC)c(OC)c(OC)c2)cc1O | 1840 | 
11 | COc1ccc(/C=C(/C(=O)N2CCNCC2)c2cc(OC)c(OC)c(OC)c2)cc1O | 735 | 
12 | COc1ccc(/C=C(/C(=O)N2CCN(c3cccc(C)c3)CC2)c2cc(OC)c(OC)c(OC)c2)cc1O | 1770 | 
13 | COc1ccc(/C=C(/C(=O)N2CCS(=O)(=O)CC2)c2cc(OC)c(OC)c(OC)c2)cc1O | 1990 | 
14 | COc1ccc(/C=C(/C(=O)N2CCN(Cc3cccc(C)c3)CC2)c2cc(OC)c(OC)c(OC)c2)cc1O | 3640 | 
15 | COc1ccc(/C=C(/C(=O)N2CCN(Cc3ccccc3C)CC2)c2cc(OC)c(OC)c(OC)c2)cc1O | 2850 | 
16 | COc1ccc(/C=C(/C(=O)N2CCN(c3ccc(C)cc3)CC2)c2cc(OC)c(OC)c(OC)c2)cc1O[C@H]1O[C@@H](CO)[C@H](O)[C@@H](O)[C@@H]1O |  | logD at 24 h [1]: -0.538
17 | COc1ccc(/C=C(/C(=O)N2CCN(c3ccc(Br)cc3)CC2)c2cc(OC)c(OC)c(OC)c2)cc1O | 716 | IC50 (AGS): 1350 nM; IC50 (A549): 547 nM; IC50 (SK-MES-1): 803 nM
18 | COc1ccc(N2CCN(C(=O)/C(=C/c3ccc(OC)c(O)c3)c3cc(OC)c(OC)c(OC)c3)CC2)cc1 | 941 | IC50 (AGS): 882 nM; IC50 (A549): 657 nM; IC50 (SK-MES-1): 605 nM
19 | COc1ccc(/C=C(/C(=O)N2CCN(c3ccc(C)cc3)CC2)c2cc(OC)c(OC)c(OC)c2)cc1O[C@H]1O[C@@H](CO)[C@@H](O)[C@@H](O)[C@@H]1O |  | logD at 24 h [1]: -0.432
20 | COc1ccc(/C=C(/C(=O)N2CCCC2)c2cc(OC)c(OC)c(OC)c2)cc1O | 2480 | 
21 | COc1ccc(/C=C(/C(=O)N2CCN(c3ccc([N+](=O)[O-])cc3)CC2)c2cc(OC)c(OC)c(OC)c2)cc1O | 2770 | 
22 | COc1ccc(/C=C(/C(=O)N2CCN(c3ccc(F)cc3)CC2)c2cc(OC)c(OC)c(OC)c2)cc1O | 253 | IC50 (AGS): 531 nM; IC50 (A549): 270 nM; IC50 (SK-MES-1): 385 nM
23 | COc1cccc(N2CCN(C(=O)/C(=C/c3ccc(OC)c(O)c3)c3cc(OC)c(OC)c(OC)c3)CC2)c1 | 1860 | 
24 | COc1ccc(/C=C(/C(=O)N2CCN(c3ccccc3F)CC2)c2cc(OC)c(OC)c(OC)c2)cc1O | 1380 | 
25 | COc1ccc(/C=C(/C(=O)N2CCN(c3ccccc3C)CC2)c2cc(OC)c(OC)c(OC)c2)cc1O | 1580 | 
26 | COc1ccc(/C=C(/C(=O)N2CCN(Cc3ccc(F)cc3)CC2)c2cc(OC)c(OC)c(OC)c2)cc1O | 2100 | 
